One may read the IC50 as the point on the concentration scale where inhibition reaches its midpoint.

Calls of active or inactive are those of the source. The rule behind the calls is not given here.

Our source for the Activity and IC50 values is ChEMBL document CHEMBL3603808, “Discovery and structure of a new inhibitor scaffold of the autophagy initiating kinase ULK1” (Bioorg Med Chem, 2015).

The subject of experiment [1] is HeLa. Briefly: Inhibition of autophagy in human HeLa cells assessed as induction of LC3-I protein accumulation at 4 uM incubated for 24 hrs by immunoblotting method. The experiment is classed as functional, cell-based. The method in brief: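 HeLa cells were grown in DMEM with 10% FBS to about 50% confluency, then given 4 µM compound or DMSO for 24 h. Cold-PBS wash, lysis in TBS pH 7.6 with 1% Triton-X, 0.2% SDS and protease/phosphatase inhibitors. Lysates were protein-normalized and immunoblotted for LC3-I/LC3-II, with actin as loading control.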
In general terms: In western blotting, separated proteins are transferred to a membrane and probed.

For experiment [2], the target named is T1, 3-phosphoinositide-dependent protein kinase 1 (Homo sapiens, UniProt O15530).
T1 sequence (O15530 whole entry): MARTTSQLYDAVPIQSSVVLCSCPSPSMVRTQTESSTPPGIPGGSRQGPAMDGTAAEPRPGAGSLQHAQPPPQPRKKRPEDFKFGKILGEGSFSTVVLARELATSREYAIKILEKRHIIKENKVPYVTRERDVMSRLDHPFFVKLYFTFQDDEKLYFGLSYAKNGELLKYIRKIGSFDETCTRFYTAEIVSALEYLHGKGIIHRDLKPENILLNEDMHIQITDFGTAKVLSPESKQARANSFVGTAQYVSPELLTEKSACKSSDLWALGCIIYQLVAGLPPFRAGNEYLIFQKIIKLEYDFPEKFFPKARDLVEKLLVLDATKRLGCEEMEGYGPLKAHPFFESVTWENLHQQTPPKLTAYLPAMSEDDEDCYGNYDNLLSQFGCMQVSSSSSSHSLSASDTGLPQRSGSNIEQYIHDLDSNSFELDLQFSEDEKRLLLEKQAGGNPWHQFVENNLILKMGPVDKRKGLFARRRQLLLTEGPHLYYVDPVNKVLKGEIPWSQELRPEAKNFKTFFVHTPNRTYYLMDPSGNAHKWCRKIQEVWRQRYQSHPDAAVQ
Briefly: Inhibition of recombinant PDK1 (unknown origin) using PDK1tide substrate incubated for 7 mins. The method in brief:
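Recombinant PDK1 at 5 nM with 50 µM synthetic PDK1tide in 50 mM HEPES pH 7.5, 10 mM MgCl2, 1 mg/ml BSA, 0.02% Triton-X and 50 µM DTT. Stopped after 7 min by spotting onto nitrocellulose, washed three times in 1% phosphoric acid and phosphorimaged. IC50 from curve fitting; duplicate.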

Experiment [3] deals with T2, Serine/threonine-protein kinase ULK2 (Homo sapiens, UniProt Q8IYT8).
T2 sequence (Q8IYT8 whole entry): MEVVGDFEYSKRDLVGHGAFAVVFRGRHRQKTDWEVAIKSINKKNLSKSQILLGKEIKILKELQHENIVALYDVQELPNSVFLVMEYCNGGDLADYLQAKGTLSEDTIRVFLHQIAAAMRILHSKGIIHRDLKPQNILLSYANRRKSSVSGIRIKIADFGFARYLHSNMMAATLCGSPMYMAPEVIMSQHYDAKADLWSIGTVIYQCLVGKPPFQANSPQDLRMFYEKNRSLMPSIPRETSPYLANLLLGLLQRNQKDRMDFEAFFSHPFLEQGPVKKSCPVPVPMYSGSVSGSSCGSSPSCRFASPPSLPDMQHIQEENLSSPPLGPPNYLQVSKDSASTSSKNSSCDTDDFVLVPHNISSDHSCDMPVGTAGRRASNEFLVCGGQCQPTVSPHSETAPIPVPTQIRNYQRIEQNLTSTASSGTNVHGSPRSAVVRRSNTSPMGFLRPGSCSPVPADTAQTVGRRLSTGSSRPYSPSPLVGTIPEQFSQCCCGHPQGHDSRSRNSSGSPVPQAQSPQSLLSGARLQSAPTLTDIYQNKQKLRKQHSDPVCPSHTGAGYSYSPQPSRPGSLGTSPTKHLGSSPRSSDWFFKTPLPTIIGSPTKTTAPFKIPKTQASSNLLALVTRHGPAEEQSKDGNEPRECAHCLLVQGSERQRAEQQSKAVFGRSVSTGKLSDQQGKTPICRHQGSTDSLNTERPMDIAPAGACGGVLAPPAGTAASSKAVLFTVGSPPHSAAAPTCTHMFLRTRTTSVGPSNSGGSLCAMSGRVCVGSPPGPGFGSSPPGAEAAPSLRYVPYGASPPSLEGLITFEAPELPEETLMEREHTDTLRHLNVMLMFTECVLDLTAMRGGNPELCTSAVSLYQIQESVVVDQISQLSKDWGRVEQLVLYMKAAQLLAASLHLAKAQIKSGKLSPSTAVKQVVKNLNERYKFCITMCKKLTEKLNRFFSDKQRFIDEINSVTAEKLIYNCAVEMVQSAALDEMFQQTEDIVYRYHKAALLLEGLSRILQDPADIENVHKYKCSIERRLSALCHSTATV
Briefly: Inhibition of SUMO-tagged ULK2 (unknown origin) kinase domain expressed in KRX cells using [32P]-gamma-ATP and myelin basic protein substrate incubated for 7 mins. The experiment is classed as single protein. The method in brief: (§1)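 Enzyme at 5 nM with 50 µM cold ATP, 0.05 µCi/µl 32P-γ-ATP and 20 µM myelin basic protein as substrate. Reactions were spotted onto nitrocellulose, washed three times in 1% phosphoric acid, dried and imaged by phosphorimager. IC50 from curve fitting; duplicate.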

The target of experiment [4] is T3, Serine/threonine-protein kinase ULK1 (Homo sapiens, UniProt O75385).
T3 sequence (O75385 whole entry): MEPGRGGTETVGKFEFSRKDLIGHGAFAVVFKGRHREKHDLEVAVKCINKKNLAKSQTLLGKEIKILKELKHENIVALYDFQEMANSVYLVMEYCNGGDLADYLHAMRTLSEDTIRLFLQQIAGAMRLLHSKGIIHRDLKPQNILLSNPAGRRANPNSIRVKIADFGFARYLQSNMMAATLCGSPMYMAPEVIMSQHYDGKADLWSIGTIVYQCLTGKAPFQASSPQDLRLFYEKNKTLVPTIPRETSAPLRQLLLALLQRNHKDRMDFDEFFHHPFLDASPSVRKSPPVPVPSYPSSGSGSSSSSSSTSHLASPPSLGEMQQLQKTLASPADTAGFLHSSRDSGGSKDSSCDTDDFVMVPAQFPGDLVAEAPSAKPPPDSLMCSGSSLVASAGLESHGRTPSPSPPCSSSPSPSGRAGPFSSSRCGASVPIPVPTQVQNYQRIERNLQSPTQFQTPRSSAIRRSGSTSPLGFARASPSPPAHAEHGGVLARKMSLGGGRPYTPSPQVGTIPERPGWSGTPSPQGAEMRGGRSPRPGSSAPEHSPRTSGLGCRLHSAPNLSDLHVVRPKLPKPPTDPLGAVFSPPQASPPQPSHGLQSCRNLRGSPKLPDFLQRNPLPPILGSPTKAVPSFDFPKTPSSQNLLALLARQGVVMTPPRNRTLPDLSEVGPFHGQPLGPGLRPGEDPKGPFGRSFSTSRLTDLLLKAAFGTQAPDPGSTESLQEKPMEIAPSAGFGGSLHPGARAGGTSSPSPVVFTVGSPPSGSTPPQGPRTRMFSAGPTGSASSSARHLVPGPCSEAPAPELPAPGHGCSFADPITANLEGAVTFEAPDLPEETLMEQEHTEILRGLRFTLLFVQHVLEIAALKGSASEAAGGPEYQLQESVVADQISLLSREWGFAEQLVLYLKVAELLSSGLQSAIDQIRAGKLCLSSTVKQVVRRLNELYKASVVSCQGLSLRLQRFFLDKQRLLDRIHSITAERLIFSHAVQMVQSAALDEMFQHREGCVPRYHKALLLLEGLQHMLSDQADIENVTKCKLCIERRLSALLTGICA
Briefly: Inhibition of SUMO-tagged ULK1 (unknown origin) kinase domain expressed in KRX cells using [32P]-gamma-ATP and myelin basic protein substrate incubated for 7 mins. The experiment is classed as cell-based. The method, boiled down:
as §1

As for `O=C(NCCCNc1nc(Nc2cccc(CN3CCOCC3)c2)ncc1C1CC1)C1CCC1`, in experiment [1], the outcome was Active. Further, the IC50 in experiment [2] worked out at 0.421 µM.

For the molecule `O=C(NCCCNc1nc(Nc2cccc(NC(=O)N3CCCC3)c2)ncc1I)C1CC1`, the half-inhibitory concentration (IC50) worked out at 0.2 µM in experiment [3], 0.067 µM in experiment [4] and 0.056 µM in experiment [2]. The outcome in experiment [1] was Active.

For `O=C(NCCCNc1nc(Nc2cccc(NC(=O)N3CCCC3)c2)ncc1I)c1cccs1` [BX-795], the IC50 in experiment [3] amounted to 0.31 µM; in experiment [4] it was 0.087 µM; in experiment [2] it was 0.065 µM. In experiment [1], the outcome was Active.
